OXTR potentiator: human OXTR potentiation; P30559; CHO-OTR cells, Fluo-8 calcium fluorescence, potentiator mode; 0% = oxytocin EC15, 100% = EC100; activation, % at 3 µM; hit rate 0.061% among 320,000;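 active = activation above that plate's cutoff, the mean activation of tested compounds plus 3 SD, cut at about 6.6% in these data, passing the limit was not always enough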;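 also: 100% uses oxytocin at 75 nM as the full agonist control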
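Material: human OTR in CHO cells. Compound: 3.0 µM, one dose. Timing: compound 6 min at room temperature before oxytocin, 100 s read. Evaluation: % activation of max/min ratio relative to oxytocin controls. Replication: single well per compound, singlicate. Signal: Fluo-8 calcium dye fluorescence.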
OXTR ag: activates the human oxytocin receptor; CHO-OTR cells, Fluo-8 calcium fluorescence; normalized: DMSO 0%, oxytocin 100%; hit rate 0.32% among 320,000; P30559; activation, % at 3 µM;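 active = activation above the mean of all tested compounds plus 3 SD, cutoff set per screening run, cut at about 20% in these data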;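 also: peak over basal fluorescence ratio from a 100 s FLIPR kinetic read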
TAAR1 agonist: human TAAR1 agonism. hit rate 0.99% among 360,000. CHO RD-HGA16 TAAR1, Fluo-8 calcium fluorescence; vehicle wells 0%, saturating PEA agonist 100%. Q96RJ0. activation, % at 3 µM;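 active = activation above the mean activation of all test compounds in the run plus 3 SD, cut at about 38% in these data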
Target sequence (Q96RJ0 whole entry, looked up): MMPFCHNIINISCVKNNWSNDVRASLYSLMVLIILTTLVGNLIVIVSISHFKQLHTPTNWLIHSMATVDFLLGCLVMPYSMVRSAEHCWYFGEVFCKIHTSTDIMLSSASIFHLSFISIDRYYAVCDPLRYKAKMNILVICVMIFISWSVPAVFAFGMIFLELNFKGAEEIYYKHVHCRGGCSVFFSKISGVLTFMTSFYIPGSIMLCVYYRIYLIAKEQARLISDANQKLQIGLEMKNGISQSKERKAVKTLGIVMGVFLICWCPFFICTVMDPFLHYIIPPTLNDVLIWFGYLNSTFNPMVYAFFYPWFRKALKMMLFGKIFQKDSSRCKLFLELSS
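Assay system – CHO-derived RD-HGA16 cells with stable Gα16 and human TAAR1 · Compound dosing – one-point dosing at 3 µM (nominal) · Incubation – 17-24 h seeding, 75 min 37 °C dye, 30 min RT · Measured by – kinetic Fluo-8 calcium fluorescence · Control set – DMSO vehicle as 0%, PEA at EC100 as 100% · Repeats – single well for each compound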
V1R ag counter: counter-screen for oxytocin receptor agonists: human V1a receptor agonists | P37288 | CHO-V1R cells, Fluo-8 calcium fluorescence, agonist mode; 0% DMSO, 100% 3 nM vasopressin | activation, % at 3 µM | hit rate 0.25% among 320,000 | AID 2797;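 active = activation above the mean activation of all tested compounds plus 3 SD, per screening run, cut at about 20% in these data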;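 also: signal is peak over basal fluorescence ratio across a 100 second FLIPR read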
TAAR1 antag: antagonists of human TAAR1. inhibition, % at 3 µM. hit rate 1.5% among 360,000. Q96RJ0. AID 624466. CHO RD-HGA16 TAAR1, Fluo-8 calcium fluorescence, antagonist;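 active = inhibition above a per-plate cutoff, the mean inhibition of test compounds on that plate plus 3 SD, cut at about 49% in these data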;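 also: 0% = DMSO plus EC80 beta-PEA response and 100% = DMSO alone without agonist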
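Test system: RD-HGA16 CHO cells with stable hTAAR1 and Gα16 / Probe or stimulus: EC80 β-phenethylamine stimulus / Times: seeding 17-24 h prior, 75-min 37 °C, 30-min RT dye loading / Detection: Fluo-8 calcium-sensitive fluorescence / Read-out basis: % inhibition scaled between DMSO and EC80 PEA controls / Repeats: singlicate, one well per test compound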
Starred values were filed as active, the others as inactive; . = no result given. Only some compounds are listed: those with a hit (about 2.3% of all), similar ones and a draw of the others.

SMILES	OXTR potentiator	OXTR ag	TAAR1 agonist	V1R ag counter	TAAR1 antag
O=C(Nc1scc(-c2ccccc2)c1C(=O)O)c1ccco1	-10	-2	12	-1	7
CC(C)NC(=O)NC(=O)COC(=O)c1c2c(nc3ccccc13)CCC2	-12	1	10	5	52*
N#CC1=C(N)SC(N)=C(C#N)C1c1ccoc1	-8	5	.	5	.
O=C(CC1CCCC1)N[C@H](C(=O)N1CCC[C@H]1C(=O)NCc1ccccc1)c1ccccc1	.	.	0	.	6
COCc1cc(N2CCN(C(=O)OC(C)(C)C)C[C@@H]2C)ccc1N1CC[C@H](O)C1	.	.	2	.	12
C[C@@H]1CN([C@@H](C)CO)C(=O)CCCn2cc(nn2)CO[C@H]1CN(C)C(=O)Nc1ccc(C(C)(C)C)cc1	.	.	3	.	-1
O=C(Nc1ccccc1N1CCOCC1)C1(c2ccc(Cl)cc2)CCC1	-4	0	41*	-1	2
CCCCNC(=O)C[C@@H]1C[C@@]2(C(=O)OCC)CCCC=C2N(CCc2ccc(OC)c(OC)c2)C1=O	.	.	1	.	-25
COc1ccc(OC)c(-c2oc3ccccc3c(=O)c2O)c1	-15	-2	1	-1	-5
C[C@H](NC(=O)c1nc[nH]c1C(=O)N[C@@H](C)c1ccccc1)c1ccccc1	-1	-2	42*	-1	54*
CC(=O)Nc1cccc(-c2cc(NC(C)=O)c3ncc(-c4ccc(F)cc4)n3c2)c1	.	.	7	.	44
COc1ccc(NS(=O)(=O)c2ccc(C(=O)N(C)Cc3ccc(C)o3)cc2)cc1	-11	27*	49*	27*	27
O=C1NC[C@H](CCCCN2C[C@H](Cc3ccc(O)cc3)N(CCc3ccc(O)cc3)C(=O)C2=O)N(Cc2ccccc2)C1=O	.	.	43*	.	-13
COc1ccc(-c2cc(C(=O)Nc3c(C)n(C)n(-c4ccccc4)c3=O)c3ccccc3n2)cc1OC	-7	2	17	3	55*
COCCCn1c(SCCc2ccccc2)nc2cc(OC)c(OC)cc2c1=N	-10	-2	11	-2	56*
CC(C)CNc1ncnc2c1ncn2[C@H]1CN(Cc2ccc(Cl)cc2)C[C@@H](CO)O1	.	.	0	.	5
CCN1CCN(C(=O)/C=C/c2ccc(C(C)C)cc2)CC1	-10	0	1	-1	-37
O=C(O)c1cccc(NC(CNS(=O)(=O)c2ccc(Cl)cc2)c2ccccc2)c1 (stereo not drawn)	2	1	2	1	-11
O=C(c1ccccc1)C12COc3ccccc3C1ON=C2c1ccccc1 (stereo not drawn)	.	.	3	.	-11
COc1ccc(/C=N\NC(=O)c2ccccc2)cc1COc1ccccc1	-7	2	5	1	32
CC(C)CNc1ncnc2c1ncn2[C@H]1CN(Cc2cccc3ccccc23)C[C@@H](CO)O1	.	.	5	.	7
O=C(/C=C/c1ccc(OC(F)F)cc1)Nc1cccc(S(=O)(=O)NC2=NCCCCC2)c1	-10	7	12	10	62*
CC(C)CCOc1ccc(Cl)cc1CN1CCOCC1	-1	-2	39*	-1	45
c1ccc(OCCNc2ccn3nc(-c4ccco4)cc3n2)cc1	.	.	4	.	12
Cc1sc2ncn(CC(=O)NCCc3ccccc3)c(=O)c2c1C	-7	-1	42*	0	12
COc1ccc(-n2nc(C(=O)NCC(=O)NC3CCCCCC3)c3ccccc3c2=O)cc1OC	-14	1	10	6	50*
COc1ccc(C2/C=C\CN(S(=O)(=O)c3cccc4cccnc34)CC(=O)N2Cc2ccc(F)cc2)cc1 (stereo not drawn)	-11	0	13	0	50*
CC1CCC(CN2C(Nc3ccccc3)=NC[C@@H]2Cc2ccccc2)CC1 (stereo partly drawn)	-8	8	44*	6	15
CNC(=O)N(O)C1N(/N=C/c2ccc(N(C)C)cc2)C(=S)SC1(C)C (stereo not drawn)	-6	1	0	2	-1
COc1ccc(CN2C[C@H](COCc3ccccc3)Oc3cccc(N4CCCC4)c3S2(=O)=O)cc1	.	.	1	.	-30

Assay outcomes from PubChem.
